A word on the Ki: it is a measure of affinity in units of concentration, obtained from inhibition or displacement.

In series [1] the test system is Mus musculus. The series is described as follows: Anxiolytic-like activity in Swiss albino mouse assessed as number of punished crossings at 20 mg/kg, ip administered 60 mins prior to test and measured post 3 secs of electric shock by four-plate test (reference value: 3.8 to 4 /min). It is filed as functional.
Series [2] addresses D(2) dopamine receptor (Homo sapiens, UniProt P14416). The series is described as follows: Displacement of [3H]-raclopride from human D2L receptor expressed in HEK293 cell membranes after 1 hr by Microbeta scintillation counting method.
The test system of series [3] is Mus musculus. The series is described as follows: Effect on spontaneous locomotor activity in Swiss albino mouse at 20 mg/kg, ip administered 60 mins prior to test and measured for 3 to 6 mins. It is filed as ADME, organism-based. As to conditions: in vivo. The method, boiled down: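 Male Swiss Albino mice given compound or vehicle (1% Tween 80, 10 ml/kg) i.p. 60 min before test. Each mouse placed alone in a cage for 30 min habituation. Ambulation (photobeam channel crossings) then recorded over a 3–6 min session. Means ± SEM.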

Series [4] deals with Mus musculus. The series is described as follows: Antidepressant like activity in Swiss albino mouse assessed as immobility time at 5 mg/kg, ip administered 60 mins prior to test and measured last 4 mins of 6 mins test by forced swimming test (reference value: 159.78 to 183.56 secs). It is filed as functional.
The test system of series [5] is Mus musculus. The series is described as follows: Anxiolytic-like activity in Swiss albino mouse assessed as number of punished crossings at 10 mg/kg, ip administered 60 mins prior to test and measured post 3 secs of electric shock by four-plate test (reference value: 3.8 to 4 /min). The series is classed as functional.
Series [6] addresses 5-hydroxytryptamine receptor 7 (Homo sapiens, UniProt P34969). The series is described as follows: Displacement of [3H]-5-CT from human 5HT7BR expressed in HEK293 cell membranes after 1 hr by Microbeta scintillation counting method. (In general: Loss of bound radioactivity is the signal in a displacement assay; it reports binding, not function.)
In series [7] the target is Beta-1 adrenergic receptor (Rattus norvegicus, UniProt P18090). The series is described as follows: Displacement of [3H]-CGP-12177 from beta1-adrenergic receptor in rat brain cortex after 1 hr by Microbeta scintillation counting method.
Beta-1 adrenergic receptor, sequence (P18090 whole entry): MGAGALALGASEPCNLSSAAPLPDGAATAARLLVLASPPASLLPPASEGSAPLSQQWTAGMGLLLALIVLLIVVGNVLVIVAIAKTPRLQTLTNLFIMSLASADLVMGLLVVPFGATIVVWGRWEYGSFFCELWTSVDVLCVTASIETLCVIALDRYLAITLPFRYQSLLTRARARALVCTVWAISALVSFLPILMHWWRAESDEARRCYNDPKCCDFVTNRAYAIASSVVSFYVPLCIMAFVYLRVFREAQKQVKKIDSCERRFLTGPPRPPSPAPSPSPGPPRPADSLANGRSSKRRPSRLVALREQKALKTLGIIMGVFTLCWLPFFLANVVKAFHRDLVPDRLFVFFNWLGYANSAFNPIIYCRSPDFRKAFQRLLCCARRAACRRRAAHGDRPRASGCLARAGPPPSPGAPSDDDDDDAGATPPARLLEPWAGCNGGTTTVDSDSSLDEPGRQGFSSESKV
The species named for series [8] is Homo sapiens. The series is described as follows: Selectivity ratio of Ki for human D2L receptor expressed in HEK293 cell membranes to Ki for human 5HT7BR expressed in HEK293 cell membranes. The series is classed as cell-based. The method, boiled down:
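Membranes from HEK293 cells stably expressing human 5-HT1A, 5-HT7b or D2L receptors. Buffers all 50 mM Tris HCl with 4 mM MgCl2 and 0.1% ascorbate. 5-HT1A: 0.1 mM EDTA, 10 µM pargyline, 2.5 nM [3H]-8-OH-DPAT, room temperature. 5-HT7b: 10 µM pargyline, 0.8 nM [3H]-5-CT, 37°C. D2L: EDTA, NaCl, KCl, CaCl2, 2.5 nM [3H]-raclopride, 37°C. Incubation 1 h; nonspecific binding 10 µM 5-HT (haloperidol for D2L). Seven concentrations (10^-10–10^-4 M) in triplicate; filtration; Ki by Cheng-Prusoff; at least two experiments.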

Series [9] has as its system Mus musculus. The series is described as follows: Antidepressant like activity in Swiss albino mouse assessed as immobility time at 10 mg/kg, ip administered 60 mins prior to test and measured last 4 mins of 6 mins test by forced swimming test (reference value: 159.78 to 183.56 secs). The series is classed as functional.
The test system of series [10] is Mus musculus. The series is described as follows: Anxiolytic-like activity in Swiss albino mouse assessed as number of punished crossings at 40 mg/kg, ip administered 60 mins prior to test and measured post 3 secs of electric shock by four-plate test (reference value: 3.8 to 4 /min). It is filed as functional.
Series [11] has as its system Mus musculus. The series is described as follows: Antidepressant like activity in Swiss albino mouse assessed as immobility time at 20 mg/kg, ip administered 60 mins prior to test and measured last 4 mins of 6 mins test by forced swimming test (reference value: 159.78 to 183.56 secs). It is filed as functional.
The target of series [12] is T1, 5-hydroxytryptamine receptor 1A (Homo sapiens, UniProt P08908).
T1 sequence (P08908 whole entry): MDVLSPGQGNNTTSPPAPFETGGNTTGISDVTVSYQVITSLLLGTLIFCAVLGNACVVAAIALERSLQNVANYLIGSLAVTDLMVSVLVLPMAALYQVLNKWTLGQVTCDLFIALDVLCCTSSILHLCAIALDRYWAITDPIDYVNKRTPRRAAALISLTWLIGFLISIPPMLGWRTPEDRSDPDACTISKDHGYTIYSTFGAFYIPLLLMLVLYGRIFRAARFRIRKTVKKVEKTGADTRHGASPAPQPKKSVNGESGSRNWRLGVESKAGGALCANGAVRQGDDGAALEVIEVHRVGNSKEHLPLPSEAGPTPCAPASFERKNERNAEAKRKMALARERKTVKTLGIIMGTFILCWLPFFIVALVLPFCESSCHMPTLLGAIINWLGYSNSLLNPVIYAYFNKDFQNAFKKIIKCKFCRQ
The series is described as follows: Displacement of [3H]-8-OH-DPAT from human 5HT1AR expressed in HEK293 cell membranes after 1 hr by Microbeta scintillation counting method.

Series [13] concerns Mus musculus. The series is described as follows: Antidepressant like activity in Swiss albino mouse assessed as decrease in immobility time at 20 mg/kg, ip administered 60 mins prior to test and measured last 4 mins of 6 mins test by forced swimming test relative to control. The series is classed as functional. Also on record: scale not given: the % may be the effect or the level left.

Series [14] has as its target T2, Adrenergic receptor alpha-1 (Rattus norvegicus, UniProt P15823+P23944+P43140).
T2 sequence (P15823 whole entry): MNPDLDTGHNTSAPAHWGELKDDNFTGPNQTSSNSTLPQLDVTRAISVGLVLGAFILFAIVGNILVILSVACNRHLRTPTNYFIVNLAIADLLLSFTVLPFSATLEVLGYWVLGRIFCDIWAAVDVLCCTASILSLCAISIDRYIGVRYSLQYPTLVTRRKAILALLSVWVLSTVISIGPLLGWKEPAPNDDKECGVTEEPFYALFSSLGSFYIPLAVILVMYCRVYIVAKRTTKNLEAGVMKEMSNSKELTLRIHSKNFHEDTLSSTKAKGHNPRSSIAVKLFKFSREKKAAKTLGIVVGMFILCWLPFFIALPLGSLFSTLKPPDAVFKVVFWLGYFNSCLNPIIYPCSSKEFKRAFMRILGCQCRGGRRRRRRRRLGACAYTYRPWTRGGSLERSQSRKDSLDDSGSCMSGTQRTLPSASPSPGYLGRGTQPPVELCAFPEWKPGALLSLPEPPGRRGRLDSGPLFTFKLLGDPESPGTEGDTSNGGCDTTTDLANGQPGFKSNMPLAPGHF
T2 sequence (P23944 whole entry): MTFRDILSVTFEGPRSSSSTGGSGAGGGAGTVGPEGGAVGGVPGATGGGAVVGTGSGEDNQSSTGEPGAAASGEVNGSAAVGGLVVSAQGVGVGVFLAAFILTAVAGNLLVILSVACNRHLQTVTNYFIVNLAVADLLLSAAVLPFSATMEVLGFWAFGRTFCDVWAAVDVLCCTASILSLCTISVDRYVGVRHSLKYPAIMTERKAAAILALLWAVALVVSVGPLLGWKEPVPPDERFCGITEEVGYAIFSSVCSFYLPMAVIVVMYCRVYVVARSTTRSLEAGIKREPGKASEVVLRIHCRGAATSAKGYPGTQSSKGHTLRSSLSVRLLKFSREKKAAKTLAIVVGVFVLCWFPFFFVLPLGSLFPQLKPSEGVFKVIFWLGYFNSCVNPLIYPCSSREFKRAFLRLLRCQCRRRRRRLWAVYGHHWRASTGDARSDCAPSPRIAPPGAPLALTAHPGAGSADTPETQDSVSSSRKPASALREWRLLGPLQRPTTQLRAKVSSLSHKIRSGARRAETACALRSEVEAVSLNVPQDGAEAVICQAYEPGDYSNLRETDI
T2 sequence (P43140 whole entry): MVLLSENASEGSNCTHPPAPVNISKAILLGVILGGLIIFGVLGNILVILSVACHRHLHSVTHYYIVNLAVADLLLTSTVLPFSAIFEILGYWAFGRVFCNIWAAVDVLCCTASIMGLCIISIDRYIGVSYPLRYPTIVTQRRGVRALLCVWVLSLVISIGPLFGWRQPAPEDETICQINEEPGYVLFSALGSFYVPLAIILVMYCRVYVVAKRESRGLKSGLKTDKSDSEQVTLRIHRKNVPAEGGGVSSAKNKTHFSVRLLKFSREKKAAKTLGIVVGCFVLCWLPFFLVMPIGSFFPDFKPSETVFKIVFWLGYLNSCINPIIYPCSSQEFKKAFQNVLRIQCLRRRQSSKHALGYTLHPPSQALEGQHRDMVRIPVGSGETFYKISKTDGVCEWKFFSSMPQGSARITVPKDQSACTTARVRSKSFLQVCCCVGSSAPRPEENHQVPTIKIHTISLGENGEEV
The series is described as follows: Displacement of [3H]-prazosin from alpha1-adrenergic receptor in rat brain cortex after 30 mins by Microbeta scintillation counting method.

Series [15] deals with Mus musculus. The series is described as follows: Antidepressant like activity in Swiss albino mouse assessed as immobility time at 5 mg/kg, ip administered 30 mins prior to test and measured last 4 mins of 6 mins test by forced swimming test (reference value: 162.71 +/- 6.8 secs). The series is classed as functional.
In series [16] the test system is Mus musculus. The series is described as follows: Antidepressant like activity in Swiss albino mouse assessed as immobility time at 20 mg/kg, ip administered 30 mins prior to test and measured last 4 mins of 6 mins test by forced swimming test (reference value: 162.71 +/- 6.8 secs). The series is classed as functional.
In series [17] the test system is Mus musculus. The series is described as follows: Antidepressant like activity in Swiss albino mouse assessed as immobility time at 10 mg/kg, ip administered 30 mins prior to test and measured last 4 mins of 6 mins test by forced swimming test (reference value: 162.71 +/- 6.8 secs). The series is classed as functional.

D(2) dopamine receptor, sequence (P14416 whole entry): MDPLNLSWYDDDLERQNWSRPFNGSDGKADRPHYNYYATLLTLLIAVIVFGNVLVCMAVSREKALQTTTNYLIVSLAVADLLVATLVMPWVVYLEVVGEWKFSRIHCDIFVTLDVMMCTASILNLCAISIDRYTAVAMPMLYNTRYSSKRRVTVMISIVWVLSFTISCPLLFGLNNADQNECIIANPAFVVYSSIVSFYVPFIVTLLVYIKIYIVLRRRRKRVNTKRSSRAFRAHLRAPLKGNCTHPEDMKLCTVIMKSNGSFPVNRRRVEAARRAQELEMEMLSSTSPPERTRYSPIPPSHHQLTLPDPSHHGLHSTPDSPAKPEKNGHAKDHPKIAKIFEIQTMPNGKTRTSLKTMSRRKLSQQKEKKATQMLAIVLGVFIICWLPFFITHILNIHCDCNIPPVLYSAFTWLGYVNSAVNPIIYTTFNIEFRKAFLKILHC
5-hydroxytryptamine receptor 7, sequence (P34969 whole entry): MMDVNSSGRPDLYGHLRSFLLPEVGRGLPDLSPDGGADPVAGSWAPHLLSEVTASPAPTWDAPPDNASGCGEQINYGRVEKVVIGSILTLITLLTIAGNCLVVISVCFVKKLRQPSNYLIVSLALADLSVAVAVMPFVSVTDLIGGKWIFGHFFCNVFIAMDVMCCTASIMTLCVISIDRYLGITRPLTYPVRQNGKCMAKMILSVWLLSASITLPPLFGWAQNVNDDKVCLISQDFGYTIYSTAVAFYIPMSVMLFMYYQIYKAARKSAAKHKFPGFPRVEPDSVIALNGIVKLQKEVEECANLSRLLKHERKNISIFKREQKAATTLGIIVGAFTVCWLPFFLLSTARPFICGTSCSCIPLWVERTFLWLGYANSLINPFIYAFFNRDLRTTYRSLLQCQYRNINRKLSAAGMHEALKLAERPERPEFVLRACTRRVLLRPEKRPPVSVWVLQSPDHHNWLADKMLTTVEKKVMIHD

Regarding `CC1(c2ccccc2)NC(=O)N(CC(O)CN2CCN(c3ccccc3C#N)CC2)C1=O.Cl` (racemic), the Activity in series [1] was 4.9 min⁻¹; in [3], “Non-Toxic”; in series [5], 3.3 min⁻¹; in [10], 5.2 min⁻¹; in [13], 80%. Moreover, the Ki in series [2] was 1690 nM; in series [6] it was 12 nM; in series [7] it was more than 10 µM; in series [12], 585 nM; in series [14], 278 nM. Besides, the Time came out at 141.22 s in series [4], 134.57 s in series [9] and 34.44 s in [11]. Further, the Ratio Ki in [8] was in the range of 140 to 190.
For the molecule `CN(C)CCCN1c2ccccc2CCc2ccccc21` [IMIPRAMINE], the Time in series [15] came out at 170.42 s; in series [16] it was 77.81 s; in series [17], 119.63 s.

Values taken from ChEMBL document CHEMBL4145534, “Computer-aided insights into receptor-ligand interaction for novel 5-arylhydantoin derivatives as serotonin 5-HT7 receptor agents with antidepressant activity” (Eur J Med Chem, 2018).
